Reference: ChEMBL document CHEMBL2380235, “Discovery of N-{4-[(3-hydroxyphenyl)-3-methylpiperazin-1-yl]methyl-2-methylpropyl}-4-phenoxybenzamide analogues as selective kappa opioid receptor antagonists” (J Med Chem, 2013)
Activity calls are given as the source filed them. The rule behind the calls is not given here.

Tests used:
[1] = species: Homo sapiens; test: Selectivity ratio of Ke for human mu opioid receptor to Ke for human kappa opioid receptor
[2] = biological target: Mu-type opioid receptor (Homo sapiens) (UniProt P35372); settings: CHO
Chain of Mu-type opioid receptor (Homo sapiens) (P35372 whole entry): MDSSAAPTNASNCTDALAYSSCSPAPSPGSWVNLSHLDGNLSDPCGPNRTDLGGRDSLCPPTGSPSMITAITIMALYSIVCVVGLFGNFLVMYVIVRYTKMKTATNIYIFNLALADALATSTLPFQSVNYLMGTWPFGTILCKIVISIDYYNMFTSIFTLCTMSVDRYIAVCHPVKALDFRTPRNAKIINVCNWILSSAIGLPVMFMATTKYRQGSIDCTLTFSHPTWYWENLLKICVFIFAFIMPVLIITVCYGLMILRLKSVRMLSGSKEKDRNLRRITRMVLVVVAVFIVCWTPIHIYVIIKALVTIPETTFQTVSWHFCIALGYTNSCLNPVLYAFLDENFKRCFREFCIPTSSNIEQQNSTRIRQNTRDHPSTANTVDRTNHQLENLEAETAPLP

[3] = species: Homo sapiens; test: Selectivity ratio of Ke for human delta opioid receptor to Ke for human kappa opioid receptor
[4] = biological target: Kappa-type opioid receptor (Homo sapiens) (UniProt P41145); test: Antagonist activity at human kappa opioid receptor expressed in CHO cells assessed as inhibition of U69,593-stimulated [35S]GTPgammaS binding; type: functional, cell-based
Chain of Kappa-type opioid receptor (Homo sapiens) (P41145 whole entry): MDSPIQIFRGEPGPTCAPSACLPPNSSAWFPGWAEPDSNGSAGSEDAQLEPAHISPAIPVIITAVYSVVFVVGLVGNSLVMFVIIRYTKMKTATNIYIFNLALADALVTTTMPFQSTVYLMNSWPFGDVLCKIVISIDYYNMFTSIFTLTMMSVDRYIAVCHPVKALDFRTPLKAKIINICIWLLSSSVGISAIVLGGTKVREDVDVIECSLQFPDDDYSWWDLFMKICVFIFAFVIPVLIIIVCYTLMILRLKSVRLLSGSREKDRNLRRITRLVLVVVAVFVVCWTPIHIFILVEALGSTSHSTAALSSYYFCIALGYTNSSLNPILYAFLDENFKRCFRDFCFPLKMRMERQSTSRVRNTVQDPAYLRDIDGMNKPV
Method in brief: (§1)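 Agonist concentration-response curves (eight concentrations, duplicate) were run with or without a single test-compound concentration. Ke = [L]/(DR−1), where [L] is the test-compound concentration and DR is the ratio of agonist EC50 with versus without compound. At least two test-compound concentrations were used, chosen to shift agonist EC50 rightward at least four-fold while keeping a clear upper asymptote.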

[5] = biological target: Delta-type opioid receptor (Homo sapiens) (UniProt P41143); test: Antagonist activity at human delta opioid receptor expressed in CHO cells assessed as inhibition of DPDPE-stimulated [35S]GTPgammaS binding; type: functional, cell-based; method in brief: as §1
Chain of Delta-type opioid receptor (Homo sapiens) (P41143 whole entry): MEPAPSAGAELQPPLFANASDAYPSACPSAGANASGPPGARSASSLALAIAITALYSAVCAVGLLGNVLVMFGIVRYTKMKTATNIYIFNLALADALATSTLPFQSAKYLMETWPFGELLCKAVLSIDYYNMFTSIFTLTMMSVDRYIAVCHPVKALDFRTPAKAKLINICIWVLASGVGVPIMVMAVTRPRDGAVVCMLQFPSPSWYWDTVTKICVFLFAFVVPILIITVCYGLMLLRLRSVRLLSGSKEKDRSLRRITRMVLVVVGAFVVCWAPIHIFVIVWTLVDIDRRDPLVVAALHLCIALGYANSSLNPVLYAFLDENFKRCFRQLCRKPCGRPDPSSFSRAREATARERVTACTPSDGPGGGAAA

[6] = biological target: Delta-type opioid receptor (Homo sapiens) (UniProt P41143); test: Intrinsic activity at human delta opioid receptor expressed in CHO cells at 10 uM by [35S]GTPgammaS binding assay; type: functional, cell-based
[7] = biological target: Kappa-type opioid receptor (Homo sapiens) (UniProt P41145); test: Intrinsic activity at human kappa opioid receptor expressed in CHO cells at 10 uM by [35S]GTPgammaS binding assay; type: functional, cell-based

Structure (SMILES) | Ratio Ke [1] | Ke [2] [nM] | Ratio Ke [3] | Ke [4] [nM] | Ke [5] [nM] | Activity [6] | Activity [7]
CC(C)[C@@H](CN1CCN(c2cccc(O)c2)[C@@H](C)C1)NC(=O)c1ccc(Oc2cccc(C(F)(F)F)c2)cc1 | 18 | 21 | 45 | 1.2 | 54 | inactive | inactive
Cc1cccc(Oc2ccc(C(=O)N[C@H](CN3CCN(c4cccc(O)c4)[C@@H](C)C3)C(C)C)cc2O)c1 | 24 | 13.7 | 142 | 0.57 | 81 | inactive | inactive
CC(C)[C@@H](CN1CCN(c2cccc(O)c2)[C@@H](C)C1)NC(=O)c1ccc(Oc2ccccc2)nc1 | 38 | 60 | 1120 | 1.6 | 1790 | inactive | inactive
COc1cc(C(=O)N[C@H](CN2CCN(c3cccc(O)c3)[C@@H](C)C2)C(C)C)ccc1Oc1ccccc1O | 5 | 74 | 7 | 16.3 | – | inactive | inactive
CC(C)[C@@H](CN1CCN(c2cccc(O)c2)[C@@H](C)C1)NC(=O)c1ccc(Oc2ccccc2)cn1 | 36 | 101 | 723 | 2.8 | 2020 | inactive | inactive
CC(C)[C@@H](CN1CCN(c2cccc(O)c2)[C@@H](C)C1)NC(=O)c1ccc(Oc2ccccc2F)cc1 | 28 | 21.1 | 126 | 0.76 | 96 | inactive | inactive
CC(C)[C@@H](CN1CCN(c2cccc(O)c2)[C@@H](C)C1)NC(=O)c1ccc(Oc2cccc(Cl)c2)cc1 | 43 | 18 | 20 | 0.42 | 8.3 | inactive | inactive
CC(C)[C@@H](CN1CCN(c2cccc(O)c2)[C@@H](C)C1)NC(=O)c1ccc(Oc2ccc(O)cc2)cc1 | 8 | 71 | 197 | 8.6 | 1700 | inactive | inactive
Cc1cc(C(=O)N[C@H](CN2CCN(c3cccc(O)c3)[C@@H](C)C2)C(C)C)ccc1Oc1ccccc1 | 24 | 15 | 691 | 0.63 | 435 | inactive | inactive
CC(C)[C@@H](CN1CCN(c2cccc(O)c2)[C@@H](C)C1)NC(=O)c1ccc(Oc2cccc(F)c2)cc1 | 20 | 30 | 117 | 1.48 | 173 | inactive | inactive
Cc1cccc(Oc2ccc(C(=O)N[C@H](CN3CCN(c4cccc(O)c4)[C@@H](C)C3)C(C)C)c(O)c2)c1 | 63 | – | 463 | 1.9 | – | inactive | inactive
CC(C)[C@@H](CN1CCN(c2cccc(O)c2)[C@H](C)C1)NC(=O)[C@H]1Cc2ccc(O)cc2CN1 | – | 49.4 | – | – | 1550 | inactive | inactive
CC(C)[C@@H](CN1CCN(c2cccc(O)c2)[C@@H](C)C1)NC(=O)[C@H]1Cc2ccc(O)cc2CN1 | – | 74.2 | – | – | 1310 | inactive | inactive
CC(C)[C@@H](CN1CCN(c2cccc(O)c2)[C@@H](C)C1)NC(=O)c1ccc(Oc2cccc(Br)c2)cc1 | 35 | 17 | 88 | 0.48 | 42 | inactive | inactive
Cc1cccc(Oc2ccc(C(=O)N[C@H](CN3CCN(c4cccc(O)c4)[C@@H](C)C3)C(C)C)c(C)c2)c1 | 28 | – | 22 | 0.65 | – | inactive | inactive
COc1cccc(Oc2ccc(C(=O)N[C@H](CN3CCN(c4cccc(O)c4)[C@@H](C)C3)C(C)C)cc2)c1 | 52 | 33 | 2380 | 0.63 | 1500 | inactive | inactive
COc1ccccc1Oc1ccc(C(=O)N[C@H](CN2CCN(c3cccc(O)c3)[C@@H](C)C2)C(C)C)cc1 | 23 | 127 | 155 | 5.6 | 869 | inactive | inactive

Structure (SMILES) | Ratio Ke [1] | Ke [2] [nM] | Ratio Ke [3] | Ke [4] [nM] | Ke [5] [nM] | Activity [6] | Activity [7]
CC(C)[C@@H](CN1CCN(c2cccc(O)c2)[C@@H](C)C1)NC(=O)c1ccc(Oc2cccc(O)c2)cc1 | 37 | 69 | 338 | 1.85 | 625 | inactive | inactive
CC(C)[C@@H](CN1CCN(c2cccc(O)c2)[C@@H](C)C1)NC(=O)c1ccc(Oc2ccccc2O)cc1 | 146 | 125 | 906 | 1.06 | 960 | inactive | inactive
Cc1cccc(Oc2ccc(C(=O)N[C@H](CN3CCN(c4cccc(O)c4)[C@@H](C)C3)C(C)C)cc2)c1 | 77 | 13 | 771 | 0.17 | 131 | inactive | inactive
COc1ccc(Oc2ccc(C(=O)N[C@H](CN3CCN(c4cccc(O)c4)[C@@H](C)C3)C(C)C)cc2)cc1 | 28 | 17 | 2300 | 0.6 | 1380 | inactive | inactive
Cc1ccc(Oc2ccc(C(=O)N[C@H](CN3CCN(c4cccc(O)c4)[C@@H](C)C3)C(C)C)cc2)cc1 | 29 | 20 | 272 | 0.69 | 188 | inactive | inactive
CC(C)[C@@H](CN1CCN(c2cccc(O)c2)[C@@H](C)C1)NC(=O)c1ccc(Oc2ccccc2O)c(Cl)c1 | 7 | – | 42 | 5 | – | inactive | inactive
COc1cc(Oc2cccc(C)c2)ccc1C(=O)N[C@H](CN1CCN(c2cccc(O)c2)[C@@H](C)C1)C(C)C | 38 | 49 | 48 | 1.3 | 63 | inactive | inactive
Cc1cc(C)cc(Oc2ccc(C(=O)N[C@H](CN3CCN(c4cccc(O)c4)[C@@H](C)C3)C(C)C)cc2)c1 | 26 | 25 | 80 | 0.98 | 78 | inactive | inactive
Cc1cccc(Oc2ccc(C(=O)N[C@H](CN3CCN(c4cccc(O)c4)[C@@H](C)C3)C(C)C)cc2C)c1 | 89 | 14.4 | 131 | 0.16 | 21 | inactive | inactive
COc1ccc(C(=O)N[C@H](CN2CCN(c3cccc(O)c3)[C@@H](C)C2)C(C)C)cc1OC | 4 | – | – | 81.7 | – | inactive | –
Cc1ccc(O)c(Oc2ccc(C(=O)N[C@H](CN3CCN(c4cccc(O)c4)[C@@H](C)C3)C(C)C)cc2Cl)c1 | 3 | 8.2 | 5 | 3 | 15 | inactive | inactive
Cc1cccc(Oc2ccc(C(=O)N[C@H](CN3CCN(c4cccc(O)c4)[C@@H](C)C3)C(C)C)cc2Cl)c1 | 148 | 43 | 3790 | 0.29 | 1100 | inactive | inactive
Cc1cccc(Oc2ccc(C(=O)N[C@H](CN3CCN(c4cccc(O)c4)[C@@H](C)C3)C(C)C)cc2)c1O | 70 | 23.8 | 272 | 0.34 | 93 | inactive | inactive
COc1cc(C(=O)N[C@H](CN2CCN(c3cccc(O)c3)[C@@H](C)C2)C(C)C)ccc1Oc1cccc(C)c1 | 140 | 35.1 | 372 | 0.25 | 93 | inactive | inactive
Cc1ccc(O)c(Oc2ccc(C(=O)N[C@H](CN3CCN(c4cccc(O)c4)[C@@H](C)C3)C(C)C)cc2)c1 | – | – | – | – | – | inactive | inactive
COc1cc(C(=O)N[C@H](CN2CCN(c3cccc(O)c3)[C@@H](C)C2)C(C)C)ccc1Oc1cc(C)ccc1O | 1.6 | – | 19 | 6.2 | – | inactive | inactive
